Reference: ChEMBL document CHEMBL2417400, “Discovery of a novel 5-carbonyl-1H-imidazole-4-carboxamide class of inhibitors of the HIV-1 integrase-LEDGF/p75 interaction” (Bioorg Med Chem, 2013)

Tests used:
[1] = Cytotoxicity against human MT4 cells; format: cell-based
[2] = system: Human immunodeficiency virus 1; assay: Antiviral activity against HIV1 infected in human MT4 cells assessed as virus-induced cytopathic effect by MTT assay; format: functional, organism-based; details: Human immunodeficiency virus 1, MT4
[3] = Inhibition of recombinant His6-tagged HIV-1 integrase binding to FLAG-tagged LEDGF/p75 (unknown origin) interaction expressed in Escherichia coli BL21(DE3) at 20 uM treated 30 mins before LEDGF/p75 addition measured after 60 mins by quench assay
Procedure, shortened: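 Emission-quench counter-screen run like the IN–LEDGF/p75 AlphaScreen, with FLAG-tagged GST (500 nM final) instead of both proteins. Same buffer, Ni-chelate donor and anti-FLAG acceptor beads, 1 h at 30 °C, acceptor emission read. Reported as percent inhibition at a single compound concentration.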

[4] = target: T1, Human immunodeficiency virus type 1 integrase (Human immunodeficiency virus 1, UniProt Q7ZJM1); assay: Inhibition of recombinant His6-tagged HIV-1 integrase 3' strand transfer activity
T1 sequence (Q7ZJM1 whole entry): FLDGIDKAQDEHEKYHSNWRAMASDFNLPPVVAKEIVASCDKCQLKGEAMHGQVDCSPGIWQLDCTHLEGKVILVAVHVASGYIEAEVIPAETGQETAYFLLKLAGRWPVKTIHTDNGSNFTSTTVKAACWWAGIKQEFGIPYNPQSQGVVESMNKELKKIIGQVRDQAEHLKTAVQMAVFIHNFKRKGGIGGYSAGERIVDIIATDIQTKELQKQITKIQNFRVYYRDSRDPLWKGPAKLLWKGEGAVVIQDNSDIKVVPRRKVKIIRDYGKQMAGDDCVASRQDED

[5] = target: T1, Human immunodeficiency virus type 1 integrase; assay: Inhibition of recombinant His6-tagged HIV-1 integrase 3' processing activity
[6] = Inhibition of recombinant His6-tagged HIV-1 integrase binding to FLAG-tagged LEDGF/p75 (unknown origin) interaction expressed in Escherichia coli BL21(DE3) treated 30 mins before LEDGF/p75 addition measured after 60 mins by AlphaScreen assay
Procedure, shortened: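 His6-IN (300 nM final) with compound for 30 min at 4 °C. FLAG-LEDGF/p75 (300 nM final) added for 60 min at 4 °C. Ni-chelate donor and anti-FLAG acceptor beads added, 1 h at 30 °C, light exposure minimized. Acceptor emission read. IC50 is the 50% inhibition of the interaction.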

SMILES | CC50 [1] | EC50 [2] | inhibition [3] | IC50 [4] | IC50 [5] | IC50 [6]
NNC(=O)c1[nH]cnc1C(=O)Nc1ccccn1 | > 20 µM | > 20 µM | < 50% | > 20 µM | > 20 µM | 0.4 µM
O=C(Nc1ccccn1)c1nc[nH]c1C(=O)N1CCC(O)CC1 | > 20 µM | > 20 µM | < 50% | > 20 µM | > 20 µM | > 20 µM
O=C(Nc1ccccc1)c1nc[nH]c1C(=O)O | > 20 µM | > 20 µM | < 50% | > 20 µM | > 20 µM | 6 µM
O=C(Nc1ccccc1O)c1nc[nH]c1C(=O)N1CCC(O)CC1 | > 20 µM | > 20 µM | < 50% | > 20 µM | > 20 µM | > 20 µM
O=C(Nc1ccccc1O)c1nc[nH]c1C(=O)N1CCNCC1 | > 20 µM | > 20 µM | < 50% | > 20 µM | > 20 µM | > 20 µM
O=C(Nc1ccc(F)cc1)c1nc[nH]c1C(=O)O | > 20 µM | > 20 µM | < 50% | > 20 µM | > 20 µM | 10 µM
O=C(Nc1ccccn1)c1nc[nH]c1C(=O)O | > 20 µM | > 20 µM | < 50% | > 20 µM | > 20 µM | 13 µM
CNC(=O)c1[nH]cnc1C(=O)Nc1ccccn1 | > 20 µM | > 20 µM | < 50% | > 20 µM | > 20 µM | > 20 µM
O=C(NCc1ccc(F)cc1)c1nc[nH]c1C(=O)O | > 20 µM | > 20 µM | < 50% | > 20 µM | > 20 µM | > 20 µM
O=C(Nc1ccccc1O)c1nc[nH]c1C(=O)N1CCOCC1 | > 20 µM | > 20 µM | < 50% | > 20 µM | > 20 µM | > 20 µM
Nc1ccc(NC(=O)c2nc[nH]c2C(=O)O)cc1 | > 20 µM | > 20 µM | < 50% | > 20 µM | > 20 µM | 1 µM
O=C(Nc1ccc([N+](=O)[O-])cc1)c1nc[nH]c1C(=O)O | > 20 µM | > 20 µM | < 50% | > 20 µM | > 20 µM | 5.3 µM
Cc1ccc(NC(=O)c2[nH]cnc2C(=O)NN)cc1 | > 20 µM | > 20 µM | < 50% | > 20 µM | > 20 µM | 16 µM
COC(=O)c1[nH]cnc1C(=O)Nc1ccc(F)cc1 | > 20 µM | > 20 µM | < 50% | > 20 µM | > 20 µM | > 20 µM
O=C(Nc1ccccn1)c1nc[nH]c1C(=O)N1CCOCC1 | > 20 µM | > 20 µM | < 50% | > 20 µM | > 20 µM | > 20 µM
O=C(Nc1ccccn1)c1nc[nH]c1C(=O)N1CCNCC1 | > 20 µM | > 20 µM | < 50% | > 20 µM | > 20 µM | > 20 µM
